# CHO-K1 Ca antag – counter-screen for M1 antagonists: effect in parental CHO-K1 cells; AID 602250; ATP-induced calcium, Fluo-8 fluorescence; inhibition, % at 3 µM; hit rate 0.6% among 360,000;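 active = inhibition above a per-plate cutoff, the plate's mean sample inhibition plus 3 SD, cut at about 24% in these data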;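 also: 0% = DMSO plus EC80 ATP and 100% = DMSO alone without ATP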
# CHO-K1 Ca ag – M1 agonist counterscreen hit in parental CHO-K1 cells; hit rate 0.48% among 360,000; activation, % at 3 µM; Fluo-8 calcium fluorescence; scaled to maximal ATP response, vehicle zero; in the data active = activation above about 15%;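 also: untransfected CHO-K1 host cells lacking M1 receptor as counterscreen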
# CHRM5 agonist – agonists of human muscarinic M5 receptor (CHRM5); P08912; CHO-K1 hM5 cells, Fluo-8 calcium fluorescence; 0% DMSO wells, 100% maximal acetylcholine response; activation, % at 3 µM; hit rate 0.19% among 360,000; AID 624037;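 active = activation above the run's mean over test compounds plus 3 SD, cut at about 23% in these data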;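 also: signal is peak over basal fluorescence ratio across the kinetic read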
# Target sequence (P08912 whole entry, looked up): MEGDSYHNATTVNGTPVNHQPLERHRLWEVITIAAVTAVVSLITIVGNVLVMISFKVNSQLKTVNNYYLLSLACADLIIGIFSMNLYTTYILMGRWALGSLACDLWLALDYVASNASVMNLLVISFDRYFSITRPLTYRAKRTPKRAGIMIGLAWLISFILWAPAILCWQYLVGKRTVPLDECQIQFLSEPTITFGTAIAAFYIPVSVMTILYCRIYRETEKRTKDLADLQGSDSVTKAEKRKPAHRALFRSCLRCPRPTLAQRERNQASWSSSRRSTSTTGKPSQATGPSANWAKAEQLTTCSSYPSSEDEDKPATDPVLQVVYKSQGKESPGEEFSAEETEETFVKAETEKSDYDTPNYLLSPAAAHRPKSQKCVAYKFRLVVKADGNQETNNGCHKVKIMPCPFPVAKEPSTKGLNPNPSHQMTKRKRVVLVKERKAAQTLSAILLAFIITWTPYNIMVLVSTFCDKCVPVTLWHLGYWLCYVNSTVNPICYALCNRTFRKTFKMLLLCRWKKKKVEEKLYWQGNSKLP
# CHRM5 PAM – CHRM5 positive allosteric modulation; P08912; CHO-K1 hM5, Fluo-8 calcium, ACh EC20 PAM; 0% = ACh EC20, 100% = ACh EC100; activation, % at 3 µM; hit rate 0.3% among 360,000;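 active = activation above the run cutoff, the mean activation of all test compounds plus 3 SD, cut at about 18% in these data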
#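 System: CHO-K1 hM5 cells. Reagent: acetylcholine, EC20 level. Compound dosing: single dose, 3 µM nominal final test concentration. Timing: Post-acetylcholine fluorescence recording 140 s. Detection: Fluo-8 calcium fluorescence. Read-out: % activation, ACh-normalized. Benchmarks: ACh EC20 and EC100 wells. Repeats: singlicate, one well per test compound.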
# M5 antag – antagonists of human muscarinic M5 receptor (CHRM5); CHO-hM5 cells, Fluo-8 calcium fluorescence, ACh EC80; inhibition, % at 3 µM; P08912; hit rate 0.59% among 360,000;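 active = inhibition above a per-plate cutoff, the mean of that plate's test compounds plus 3 SD, cut at about 27% in these data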;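 also: 0% = acetylcholine EC80 with DMSO and 100% = DMSO without agonist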
# M1 PAM parental – counter-screen for M1 PAMs: effect in parental CHO-K1 cells | AID 602247 | hit rate 0.02% among 360,000 | activation, % at 3 µM | ATP EC20, Fluo-8 calcium fluorescence; 0% at ATP EC20, 100% at ATP max;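 active = activation above the run cutoff, the mean activation of all test compounds plus 3 SD, cut at about 40% in these data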;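 also: peak over basal fluorescence ratio in a 140 s read after ATP addition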
# An asterisk follows results filed as active. Shown are actives, neighbours in structure and some others; about 1.7% of the full set was active somewhere.
SMILES,CHO-K1 Ca antag,CHO-K1 Ca ag,CHRM5 agonist,CHRM5 PAM,M5 antag,M1 PAM parental
O=C(c1cccs1)N(Cc1cc2ccccc2[nH]c1=O)c1ccccc1,-3.1,2.0,1.0,-6.9,4.2,16.6
Cc1c(NC(=O)C(C)c2ccc(CC(C)C)cc2)c(=O)n(-c2ccccc2)n1C (stereo unspecified),-8.1,0.2,-0.9,-0.8,-4.7,-1.7
COCc1c(C(=O)OCC(=O)NCc2ccco2)oc2ccccc12,24.4*,0.0,-2.8,-3.0,11.4,-14.0
O=C(Cc1ccc([N+](=O)[O-])cc1)Nc1cccc(C(F)(F)F)c1,7.4,7.2,-1.9,-19.4,16.9,-3.5
Cc1ccc(C(=O)NNC(=S)NC(=O)c2ccc(Cl)cc2Cl)cc1,13.2,107.0*,76.8*,-17.1,8.4,-13.2
CCOC(=O)Cc1csc(SCC(=O)Nc2cccc(Cl)c2)n1,15.1,7.0,5.8,-21.6,5.0,-6.7
Cc1nonc1NC(=O)CSc1nc2ccc(Cl)cc2[nH]1,34.1*,11.6,2.6,-7.8,13.8,-3.0
Cc1nc2ccccc2n1Cc1ccc(Cl)cc1,33.2*,9.2,8.3,-13.7,22.2,-11.6
O=C(NNC(=S)NC(=O)c1ccc(Br)cc1)c1ccc([N+](=O)[O-])cc1,5.2,9.4,3.4,-7.0,13.3,1.8
O=C(Nc1cc(S(=O)(=O)N2CCCCC2)ccc1O)c1ccccc1NS(=O)(=O)c1ccc(F)cc1,-9.6,-0.1,0.1,-6.1,13.1,-8.4
COc1ccc(NC(=S)/N=C(\N)Nc2nc(C)c3ccc(C)cc3n2)cc1,-0.9,1.6,-3.0,-11.1,16.9,7.0
O=c1c2sccc2nc(SCc2cc(=O)n3cc(Cl)ccc3n2)n1-c1ccc(F)cc1,-7.4,15.1*,1.3,-3.4,-3.9,24.7
COc1ccc(CCN2C(=O)CS/C2=N\NC(=O)c2cccs2)cc1OC,-0.3,17.6*,1.1,-3.5,-8.9,9.6
O=C(CNC(=O)c1ccc(F)cc1)N/N=C/c1cn[nH]c1-c1ccccc1,2.2,-0.1,-0.9,1.3,-9.3,0.8
CC(C)CCC1CC(CSC(=N)N)OC1=O (stereo unspecified),-3.5,-0.2,-16.8,21.0*,-2.2,10.2
O=C(Cc1c(F)cccc1Cl)c1ccc(O)cc1O,-7.6,0.6,-3.9,-4.4,-4.7,0.5
O=C(Nc1ccccc1)c1cc(C2CCCN(C(=O)c3cccs3)C2)on1 (stereo unspecified),24.4*,0.2,-1.6,-2.4,-6.7,-9.3
CCOC(=O)C1CCCN(C(=S)Nc2cc(C)cc(C)c2)C1 (stereo unspecified),11.1,0.1,28.4*,-15.5,14.9,-4.5
COCCN(C(=O)CCC(=O)Nc1cc(C)on1)C(C(=O)NC1CCCC1)c1ccccc1F (stereo unspecified),-3.5,-0.2,5.9,27.6*,17.5,-3.3
CSc1ccccc1C(=O)Nc1ccc(C)c(C)c1,9.1,0.2,0.8,-4.0,-0.9,-4.2
O=C(O)Cc1ccc2ccc3ccccc3c2c1,-2.8,0.3,3.3,19.2*,-16.7,-11.2
COC(=O)c1ccc(NC(=S)NCCc2ccccc2C)cc1,7.0,12.0,5.9,-15.4,21.6,5.5
N#C/C(=N\Nc1ccc([N+](=O)[O-])cc1)C(N)=S,17.4,8.8,7.1,-19.9,29.7*,-16.4
Cc1cccc(C)c1-n1nnnc1C(c1ccccc1)N1CCN(C/C=C/c2ccccc2)CC1 (stereo unspecified),-7.1,-0.4,-7.8,-22.3,31.4*,7.2
CC#C[C@@H](CC)c1ccc2ccn(C)c2c1,-7.8,-0.3,-5.4,-4.9,27.1*,6.0
C=CCN(C(=O)COC(=O)c1cc[n+]([O-])cc1)c1nc(-c2ccccc2)cs1,-0.7,1.2,1.4,-5.6,2.2,-8.6
